Assay results reported in ChEMBL document CHEMBL1144441, “Identification of a novel cardenolide (2''-oxovoruscharin) from Calotropis procera and the hemisynthesis of novel derivatives displaying potent in vitro antitumor activities and high in vivo tolerance: structure-activity relationship analyses” (J Med Chem, 2005).

How the values were obtained:
WiDr = experiment: In vitro cytotoxic activity against human WiDr cancer cell lines after 3 days of culture; format: functional
Method in brief: (§1)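 Human cancer cell lines, seeded 10 000–40 000 cells/mL and plated for 24 h, then exposed 72 h to nine drug concentrations from 10^-9 to 10^-5 M in semilog steps. Overall growth read by MTT reduction to formazan, absorbance at 570 nm (reference 630 nm). Sextuplicate wells; IC50 is the concentration reducing overall growth by 50% versus untreated control.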

[1] = In vitro cytotoxic activity against human SK-LMS-1 cancer cell lines after 3 days of culture; format: functional
Method in brief: (§2)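 MTT overall-growth panel across 57 human cancer lines. Cells were plated for 24 h at 10 000–40 000 cells/mL, depending on cell type. Drugs were given at nine concentrations, 10^-9 to 10^-5 M in semilog steps, for 3 days. Absorbance was read at 570 nm with a 630 nm reference, in sextuplicate. Surviving cells are expressed as % of untreated control (100%).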

HT1197 = experiment: In vitro cytotoxic activity against human HT1197 cancer cell lines after 3 days of culture; format: functional; method in brief: as §2
MES-SA = experiment: In vitro cytotoxic activity against human MES-SA cancer cell lines after 3 days of culture; format: functional; method in brief: as §2
A-427 = experiment: In vitro cytotoxic activity against human A427 cancer cell lines after 3 days of culture; format: functional; method in brief: as §2
[2] = In vitro cytotoxic activity against human AL-12T cancer cell lines after 3 days of culture; format: functional; method in brief: as §2
Hs-578T = experiment: In vitro cytotoxic activity against human Hs 578.T cancer cell lines after 3 days of culture; format: functional; method in brief: as §2
LoVo = experiment: In vitro cytotoxic activity against human LoVo cancer cell lines after 3 days of culture; format: functional; method in brief: as §2
[3] = In vitro cytotoxic activity against human Hs 683 cancer cell lines after 3 days of culture; Activity expressed as log IC50; format: functional
Method in brief: (§3)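 Adherent human cancer cell lines seeded at 10 000 to 40 000 cells/mL (depending on cell type) and left 24 h before treatment. Nine concentrations, 10^-9 to 10^-5 M in semilog steps, for 72 h. Growth measured by MTT reduction to formazan, absorbance 570 nm (reference 630 nm). Sextuplicate wells. IC50 is the concentration giving 50% lower overall growth than control.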

ZR-75-1 = experiment: In vitro cytotoxic activity against human ZR-75-1 cancer cell lines after 3 days of culture; format: functional; method in brief: as §1
[4] = In vitro cytotoxic activity against human Detroit 562 cancer cell lines after 3 days of culture; format: functional; method in brief: as §2
CAKI-2 = experiment: In vitro cytotoxic activity against human CAKI-2 cancer cell lines after 3 days of culture; format: functional; method in brief: as §2
CFPAC-1 = experiment: In vitro cytotoxic activity against human CFPAC-1 cancer cell lines after 3 days of culture; Activity expressed as log IC50; format: functional; method in brief: as §3
[5] = In vitro cytotoxic activity against human […] cancer cell lines after 3 days of culture; format: functional; method in brief: as §2
[6] = In vitro cytotoxic activity against human SCC-9 cancer cell lines after 3 days of culture; format: functional; method in brief: as §2
A549 = experiment: In vitro cytotoxic activity against human A549 cancer cell lines after 3 days of culture; format: functional; method in brief: as §2
PC-3 = experiment: In vitro cytotoxic activity against human PC-3 cancer cell lines after 3 days of culture; format: functional; method in brief: as §2
DU-145 = experiment: In vitro cytotoxic activity against human DU145 cancer cell lines after 3 days of culture; format: functional; method in brief: as §2
[7] = In vitro cytotoxic activity against human SK-UT-1B cancer cell lines after 3 days of culture; format: functional; method in brief: as §1
[8] = In vitro cytotoxic activity against human 769-P cancer cell lines after 3 days of culture; format: functional; method in brief: as §2
Malme-3M = experiment: In vitro cytotoxic activity against human MALME-3M cancer cell lines after 3 days of culture; format: functional; method in brief: as §2
A204 = experiment: In vitro cytotoxic activity against human A204 cancer cell lines after 3 days of culture; format: functional; method in brief: as §2
LNCaP = experiment: In vitro cytotoxic activity against human LNCaP cancer cell lines after 3 days of culture; format: functional; method in brief: as §2
HT-1080 = experiment: In vitro cytotoxic activity against human HT1080 cancer cell lines after 3 days of culture; format: functional; method in brief: as §2
U-87 MG = experiment: In vitro cytotoxic activity against human U87MG cancer cell lines after 3 days of culture; format: functional, U-87MG ATCC; method in brief: as §1
[9] = In vitro cytotoxic activity against human Hs 729 cancer cell lines after 3 days of culture; format: functional; method in brief: as §2
U373 MG = experiment: In vitro cytotoxic activity against human U-373MG cancer cell lines after 3 days of culture; format: functional, U-373MG ATCC; method in brief: as §1
PANC-1 = experiment: In vitro cytotoxic activity against human Panc-1 cancer cell lines after 3 days of culture; format: functional; method in brief: as §2
HT-29 = experiment: In vitro cytotoxic activity against human HT-29 cancer cell lines after 3 days of culture; format: functional; method in brief: as §2
ACHN = experiment: In vitro cytotoxic activity against human ACHN cancer cell lines after 3 days of culture; format: functional; method in brief: as §2
T98G = experiment: In vitro cytotoxic activity against human T98G cancer cell lines after 3 days of culture; format: functional; method in brief: as §1
HCT-15 = experiment: In vitro cytotoxic activity against human HCT-15 cancer cell lines after 3 days of culture; format: functional; method in brief: as §2
[10] = In vitro cytotoxic activity against human HT144 cancer cell lines after 3 days of culture; format: functional; method in brief: as §2
[11] = In vitro cytotoxic activity against human MCF7HTB-22 cancer cell lines after 3 days of culture; format: functional; method in brief: as §2
T-24 = experiment: In vitro cytotoxic activity against human T24 cancer cell lines after 3 days of culture; format: functional; method in brief: as §1
[12] = In vitro cytotoxic activity against human SW948 cancer cell lines after 3 days of culture; format: functional; method in brief: as §1
MIA PaCa-2 = experiment: In vitro cytotoxic activity against human MiaPaca-2 cancer cell lines after 3 days of culture; format: functional; method in brief: as §2
SK-MEL-28 = experiment: In vitro cytotoxic activity against human SKMEL-28 cancer cell lines after 3 days of culture; format: functional; method in brief: as §1
[13] = In vitro cytotoxic activity against human SW1088 cancer cell lines after 3 days of culture; Activity expressed as log IC50; format: functional; method in brief: as §3
A498 = experiment: In vitro cytotoxic activity against human A-498 cancer cell lines after 3 days of culture; format: functional; method in brief: as §2
FaDu = experiment: In vitro cytotoxic activity against human FaDu cancer cell lines after 3 days of culture; format: functional; method in brief: as §2
H4 = experiment: In vitro cytotoxic activity against human H4 cancer cell lines after 3 days of culture; Activity expressed as log IC50; format: functional; method in brief: as §3
[14] = In vitro cytotoxic activity against human Hs 174.T cancer cell lines after 3 days of culture; format: functional; method in brief: as §2
BXPC-3 = experiment: In vitro cytotoxic activity against human BxPC-3 cancer cell lines after 3 days of culture; format: functional; method in brief: as §2
[15] = In vitro cytotoxic activity against human G361 cancer cell lines after 3 days of culture; format: functional; method in brief: as §2
[16] = In vitro cytotoxic activity against human Capan-2 cancer cell lines after 3 days of culture; format: functional; method in brief: as §2
[17] = In vitro cytotoxic activity against human SW1783 cancer cell lines after 3 days of culture; Activity expressed as log IC50; format: functional; method in brief: as §3
[18] = In vitro cytotoxic activity against human C32 cancer cell lines after 3 days of culture; format: functional; method in brief: as §2
MDA-MB-231 = experiment: In vitro cytotoxic activity against human MDA-MB-231 cancer cell lines after 3 days of culture; format: functional; method in brief: as §2
DLD-1 = experiment: In vitro cytotoxic activity against human DLD-1 cancer cell lines after 3 days of culture; format: functional; method in brief: as §2
[19] = In vitro cytotoxic activity against human Hs 766.T cancer cell lines after 3 days of culture; Activity expressed as log IC50; format: functional; method in brief: as §3
786-0 = experiment: In vitro cytotoxic activity against human 786-O cancer cell lines after 3 days of culture; format: functional; method in brief: as §2
T47D = experiment: In vitro cytotoxic activity against human T-47D cancer cell lines after 3 days of culture; format: functional; method in brief: as §1
[20] = In vitro cytotoxic activity against human Su.86.86 cancer cell lines after 3 days of culture; format: functional; method in brief: as §1
BT-20 = experiment: In vitro cytotoxic activity against human BT-20 cancer cell lines after 3 days of culture; format: functional; method in brief: as §2

## CCc1c2c(nc3ccc(O)cc13)-c1cc3c(c(=O)n1C2)COC(=O)[C@]3(O)CC [7-ETHYL-10-HYDROXYCAMPTOTHECIN]
WiDr
  Log IC50: -6.6
[1]
  Log IC50: -6.4
HT1197
  Log IC50: -5
MES-SA
  Log IC50: -7.1
A-427
  Log IC50: -9
[2]
  Log IC50: -6.1
Hs-578T
  Log IC50: -6.3
LoVo
  Log IC50: -6.4
[3]
  Log IC50: -7
ZR-75-1
  Log IC50: -7.4
[4]
  Log IC50: -8
CAKI-2
  Log IC50: -5.3
CFPAC-1
  Log IC50: -8.3
[5]
  Log IC50: -9
[6]
  Log IC50: -6.1
A549
  Log IC50: -7.4
PC-3
  Log IC50: -6.7
DU-145
  Log IC50: -9
[7]
  Log IC50: -9
[8]
  Log IC50: -7.9
Malme-3M
  Log IC50: -5.2
A204
  Log IC50: -7.7
LNCaP
  Log IC50: -5.5
HT-1080
  Log IC50: -7.3
U-87 MG
  Log IC50: -8.1
[9]
  Log IC50: -7.3
U373 MG
  Log IC50: -9
PANC-1
  Log IC50: -5.1
HT-29
  Log IC50: -7.5
ACHN
  Log IC50: -8.3
T98G
  Log IC50: -7.3
HCT-15
  Log IC50: -7.1
[10]
  Log IC50: -7.6
[11]
  Log IC50: -7.5
T-24
  Log IC50: -8.2
[12]
  Log IC50: -7.7
MIA PaCa-2
  Log IC50: -6.6
SK-MEL-28
  Log IC50: -7.3
[13]
  Log IC50: -5.4
A498
  Log IC50: -6.9
FaDu
  Log IC50: -8.9
H4
  Log IC50: -6.5
[14]
  Log IC50: -6.9
BXPC-3
  Log IC50: -7.1
[15]
  Log IC50: -5.6
[16]
  Log IC50: -6.3
[17]
  Log IC50: -7.3
[18]
  Log IC50: -8.7
MDA-MB-231
  Log IC50: -5.3
DLD-1
  Log IC50: -6.8
[19]
  Log IC50: -5.6
786-0
  Log IC50: -8.3
T47D
  Log IC50: -7.3
[20]
  Log IC50: -6.5
BT-20
  Log IC50: -6.5
